Assay results: PMC8740777 (The FASEB Journal, 2022)

Tests used:
Human primary astrocytes [1] = experiment: Ca2+ mobilization assay, agonistic application; format: cell-based; details: for effect on intracellular Ca2+ mobilization as agonist: Fig. 2A, agonistic application
Method in brief: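 Human primary astrocytes were plated at 10 000 cells/well in 384-well plates (day 0), switched to FreeStyle 293 expression medium on day 1 for 18 h, then loaded with FLIPR Calcium 4 dye for 1 h […]. Intracellular Ca2+ was monitored kinetically across a concentration series up to 30 µM, and logEC50 was taken from concentration-response curves.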

Human primary astrocytes [2] = experiment: cAMP AlphaScreen assay, functional antagonism; format: cell-based; details: 10 µM, 18 h pretreatment
Method in brief: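 Astrocytes were pretreated 18 h with 10 µM test compound, then resuspended in HBSS with 0.5 mM IBMX, 5 mM HEPES and 0.1% BSA at 5000 cells/well. Cells were stimulated with S1P plus 10 µM forskolin for 30 min at room temperature. cAMP was read by AlphaScreen after 1 h dark incubation with donor beads in lysis buffer. Data were baseline-corrected, normalized to S1P response and fitted with three-parameter curves. Mean ± SD, n = 3–4.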

Human primary astrocytes [3] = experiment: Ca2+ mobilization assay, functional antagonism; format: cell-based; details: 18 h pretreatment, Fig. 2B,C
Method in brief: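 Astrocytes were pretreated overnight (18 h) with 1 or 10 µM test compound, then loaded with calcium dye for 1 h without compound before S1P stimulation, with Ca2+ mobilization recorded. Inhibition was assessed against 10 µM S1P. Mean ± SD, n = 4, pooled from three independent experiments.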

Human primary astrocytes [4] = experiment: cAMP AlphaScreen assay, Gαi-coupled agonist mode; format: cell-based; details: Fig. 2D, 10 µM FSK
Method in brief: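 Primary human astrocytes suspended in HBSS with 0.5 mM IBMX, 5 mM HEPES and 0.1% BSA, 5000 cells/well. Compound added with 10 µM forskolin (final), 30 min at room temperature. Lysis buffer (pH 7.4) carried biotin-cAMP/donor beads, then 1 h dark. AlphaScreen read: excitation 680 nm, emission 570 nm. Baseline-corrected, normalized to S1P, three-parameter curve fit. Mean ± SD, n = 3–5 over three experiments.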

S1P1 [5] = target: T1, S1P1 (Homo sapiens, UniProt P21453); experiment: S1PR internalization assay, short-term; format: cell-based; details: 1 µM, 1 h, FCM, normalized to vehicle
Method in brief: (§1)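 C6 glioblastoma cells stably expressing an HA-tagged human S1P receptor subtype, grown in high-glucose DMEM with 10% FBS and penicillin–streptomycin. Test compound or S1P (1 µM) applied for 1 h. Surface receptor stained with anti-HA (clone 3F10), then PE anti-rat IgG, and read by flow cytometry. Vector-transfected C6 cells served as negative control. Levels normalized to vehicle; n = 4 from two independent experiments.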

S1P5 = S1P5 (Homo sapiens, UniProt Q9H228); experiment: S1PR internalization assay, short-term; format: cell-based; details: 1 µM, 1 h, FCM, normalized to vehicle
Method in brief: as §1

S1P1 [6] = target: T1, S1P1; experiment: S1P1 internalization, wash-out experiment in S1P1-C6 cells; format: cell-based; details: 1 µM for 4 h, 18 h compound-free medium, FCM
S1P2 = S1P2 (Homo sapiens, UniProt O95136); experiment: S1PR internalization assay, short-term; format: cell-based; details: 1 µM, 1 h, FCM, normalized to vehicle
Method in brief: as §1

S1P3 = S1P3 (Homo sapiens, UniProt Q99500); experiment: S1PR internalization assay, short-term; format: cell-based; details: 1 µM, 1 h, FCM, normalized to vehicle
Method in brief: as §1

S1P4 = target: T2, S1P4 (Homo sapiens, UniProt O95977); experiment: S1PR internalization assay, short-term; format: cell-based; details: 1 µM, 1 h, FCM, normalized to vehicle
T2 sequence (O95977 1-384): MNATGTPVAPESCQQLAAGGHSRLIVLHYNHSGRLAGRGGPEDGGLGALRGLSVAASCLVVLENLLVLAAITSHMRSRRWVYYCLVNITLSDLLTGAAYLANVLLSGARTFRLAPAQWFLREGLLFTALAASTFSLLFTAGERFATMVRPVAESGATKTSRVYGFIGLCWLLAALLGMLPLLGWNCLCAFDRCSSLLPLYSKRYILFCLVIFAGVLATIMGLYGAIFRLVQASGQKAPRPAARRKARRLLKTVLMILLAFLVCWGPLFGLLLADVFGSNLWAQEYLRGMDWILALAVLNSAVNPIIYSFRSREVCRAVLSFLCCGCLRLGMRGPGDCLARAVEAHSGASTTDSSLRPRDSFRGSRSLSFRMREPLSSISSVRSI
Method in brief: as §1

S1P1 [7] = target: T1, S1P1; experiment: compensated interferometric reader; format: binding
Method in brief: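 Nanovesicles were made by sonicating C6 glioblastoma cells overexpressing HA-tagged human S1P1, with vector-transfected C6 cells as control. Vesicles were incubated 1 h with increasing test compound concentrations. Compensated interferometric reader signal was read against a reference of compound without vesicles. Specific binding was taken as S1P1-vesicle signal minus control-vesicle signal.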

Human primary astrocytes [8] = experiment: Single-cell RNA-seq of cytokine-stimulated astrocytes; format: cell-based; details: 1 µM; for number of DEGs, cytokines + ponesimod vs cytokines: total
Method in brief: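 Primary human astrocytes (500 000 cells per 6 cm dish) received a cytokine mix (TNF-α, IFN-γ, IL-17, IL-1β, IL-6; 25 ng/ml each) ± 1 µM test compound for 24 or 48 h. 10x Chromium 3′ v3 capture targeted 10 000 cells, with NovaSeq sequencing and GRCh38 alignment. Data were normalized by regularized negative binomial regression and SNN-clustered. MAST DEGs: FDR p < .05, log2FC > 1.1. A fibroblast/pericyte cluster was excluded.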

[9] = target: S1P1‐EGFP fusion construct (Homo sapiens, UniProt P21453); experiment: S1P1-EGFP internalization imaging in human primary astrocytes; format: cell-based; details: 1 µM, 1 h
MS fatigue = details: OPTIMUM Phase 3 study; cited from earlier work
[10] = system: cuprizone‐induced demyelination; experiment: cuprizone model, therapeutic paradigm; format: in vivo, C57BL/6J mice; details: 30 mg/kg
[11] = system: cuprizone‐induced demyelination; experiment: cuprizone-induced demyelination, preventative paradigm; format: in vivo, C57BL/6J mice; details: 30 mg/kg b.i.d. oral during 5 weeks 0.2% cuprizone
Method in brief: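 Male C57BL/6J mice (8 weeks old) received 0.2% cuprizone diet for 5 weeks with concurrent oral test compound, 30 mg/kg suspension in 0.25% methylcellulose/0.05% polysorbate 80, twice daily 8 h apart. Brains were perfusion-fixed in 10% NBF and cryoprotected, then cut into 30 µm coronal sections. Sections were stained with Black Gold II and immunostained for Olig2 and Iba1. Signal was quantified in a constant ROI in the midline corpus callosum or cingulum.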

S1P1 [12] = details: cited from earlier work

T1 sequence (P21453 whole entry): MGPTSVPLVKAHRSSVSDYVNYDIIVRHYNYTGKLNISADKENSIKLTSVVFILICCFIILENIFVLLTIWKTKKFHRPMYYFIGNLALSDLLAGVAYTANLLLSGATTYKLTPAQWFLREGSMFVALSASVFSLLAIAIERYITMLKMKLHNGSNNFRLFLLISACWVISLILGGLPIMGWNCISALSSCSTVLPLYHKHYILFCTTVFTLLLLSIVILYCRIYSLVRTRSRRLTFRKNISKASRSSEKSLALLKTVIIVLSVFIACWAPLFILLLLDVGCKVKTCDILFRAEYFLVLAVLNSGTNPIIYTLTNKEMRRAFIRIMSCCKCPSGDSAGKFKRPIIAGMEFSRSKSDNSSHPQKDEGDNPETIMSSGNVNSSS
S1P2, sequence (O95136 whole entry): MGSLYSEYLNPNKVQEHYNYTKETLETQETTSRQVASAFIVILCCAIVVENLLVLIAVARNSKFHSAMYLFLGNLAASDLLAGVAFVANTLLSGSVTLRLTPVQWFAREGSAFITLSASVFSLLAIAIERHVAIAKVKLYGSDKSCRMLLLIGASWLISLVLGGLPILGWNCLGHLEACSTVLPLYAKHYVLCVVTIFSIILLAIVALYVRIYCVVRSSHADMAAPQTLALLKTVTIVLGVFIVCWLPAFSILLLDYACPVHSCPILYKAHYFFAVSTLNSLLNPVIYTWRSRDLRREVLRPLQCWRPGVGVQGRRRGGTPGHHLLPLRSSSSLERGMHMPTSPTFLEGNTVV
S1P3, sequence (Q99500 whole entry): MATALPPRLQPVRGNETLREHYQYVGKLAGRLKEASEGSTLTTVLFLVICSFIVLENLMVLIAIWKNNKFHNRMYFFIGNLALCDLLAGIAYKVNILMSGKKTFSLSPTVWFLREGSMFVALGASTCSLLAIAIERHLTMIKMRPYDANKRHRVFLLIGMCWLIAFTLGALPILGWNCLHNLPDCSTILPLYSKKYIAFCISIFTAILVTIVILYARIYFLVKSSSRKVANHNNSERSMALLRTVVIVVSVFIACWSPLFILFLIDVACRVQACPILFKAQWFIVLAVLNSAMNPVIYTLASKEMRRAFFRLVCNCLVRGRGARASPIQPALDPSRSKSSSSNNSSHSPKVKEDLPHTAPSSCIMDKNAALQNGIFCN
S1P5, sequence (Q9H228 whole entry): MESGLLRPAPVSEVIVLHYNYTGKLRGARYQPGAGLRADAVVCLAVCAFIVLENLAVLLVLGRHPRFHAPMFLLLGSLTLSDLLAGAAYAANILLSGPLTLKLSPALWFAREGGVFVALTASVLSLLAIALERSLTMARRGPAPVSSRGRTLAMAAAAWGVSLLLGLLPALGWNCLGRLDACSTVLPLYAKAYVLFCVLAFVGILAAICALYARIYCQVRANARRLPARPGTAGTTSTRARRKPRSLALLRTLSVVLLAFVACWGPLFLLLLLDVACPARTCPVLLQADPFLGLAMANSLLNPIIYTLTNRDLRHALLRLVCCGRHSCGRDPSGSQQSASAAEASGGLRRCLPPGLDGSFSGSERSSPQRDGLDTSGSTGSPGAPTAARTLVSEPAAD
S1P1‐EGFP fusion construct, sequence (P21453 whole entry, the tested form may be a part): as the sequence (P21453 whole entry) above

CCCCCCCCc1ccc(CC[C@](N)(CO)COP(=O)(O)O)cc1 [Fingolimod-P, fingolimod phosphate]
effect on intracellular Ca2+ mobilization as agonist (Human primary astrocytes [1]): none of the S1PR modulators (ponesimod, siponimod, ozanimod, or fingolimod‐P) affected intracellular Ca^2+ mobilization
effect on S1P-induced cAMP inhibition (functional antagonism) (Human primary astrocytes [2]): right shift of cAMP‐inhibitory curves
inhibition of S1P-induced Ca2+ mobilization (functional antagonism) (Human primary astrocytes [3]): minor
effect on inhibiting cAMP production as agonists (Human primary astrocytes [4]): Neither ponesimod nor fingolimod‐P showed any effect

CCCCCCCCCCCCC/C=C/[C@@H](O)[C@@H](N)COP(=O)(O)O [S1P, Sphingosine 1‐phosphate]
cell surface expression of S1P1 (S1P1 [5]): significantly reduced cell surface expression
EC50 (Human primary astrocytes [1]; Homo sapiens, Astrocyte, read-out: logEC50, intracellular Ca2+ response (converted)): 93.1 nM
cell surface expression of S1P5 (S1P5): significantly reduced cell surface expression
cell surface expression of S1P1 after wash-out (S1P1 [6]): recycled to the cell surface
cell surface expression of S1P2 (S1P2): significantly reduced cell surface expression
cell surface expression of S1P3 (S1P3): significantly reduced cell surface expression
cell surface expression of S1P4 (S1P4): relatively less responsive

CCc1cc(/C(C)=N/OCc2ccc(C3CCCCC3)c(C(F)(F)F)c2)ccc1CN1CC(C(=O)O)C1 [Siponimod]
effect on intracellular Ca2+ mobilization as agonist (Human primary astrocytes [1]): none of the S1PR modulators (ponesimod, siponimod, ozanimod, or fingolimod‐P) affected intracellular Ca^2+ mobilization
Kd (S1P1 [7]): 0.8 ± 0.97 nM
inhibition of S1P-induced Ca2+ mobilization (functional antagonism) (Human primary astrocytes [3]): minor

CC(C)Oc1ccc(-c2nc(-c3cccc4c3CC[C@@H]4NCCO)no2)cc1C#N [Ozanimod]
effect on intracellular Ca2+ mobilization as agonist (Human primary astrocytes [1]): none of the S1PR modulators (ponesimod, siponimod, ozanimod, or fingolimod‐P) affected intracellular Ca^2+ mobilization
inhibition of S1P-induced Ca2+ mobilization (functional antagonism) (Human primary astrocytes [3]): blocked S1P‐induced Ca^2+ mobilization in a concentration‐dependent manner

CCC/N=C1\S/C(=C\c2ccc(OC[C@H](O)CO)c(Cl)c2)C(=O)N1c1ccccc1C [Ponesimod]
cell surface expression of S1P1 (S1P1 [5]): only reduced the cell surface expression of S1P1
Ca2+ signal at highest concentration (Human primary astrocytes [1]; 30 µM, Figure S1): induced a Ca^2+ signal only at the highest concentration
effect on intracellular Ca2+ mobilization as agonist (Human primary astrocytes [1]): none of the S1PR modulators (ponesimod, siponimod, ozanimod, or fingolimod‐P) affected intracellular Ca^2+ mobilization
Kd (S1P1 [7]): 2.09 ± 0.27 nM
common DEGs: upregulated by cytokines and downregulated by ponesimod (Human primary astrocytes [8]; 24 and 48 h): 2432 DEGs
number of downregulated DEGs, cytokines + ponesimod vs cytokines (Human primary astrocytes [8]; 24 h): 4031
number of upregulated DEGs, cytokines + ponesimod vs cytokines (Human primary astrocytes [8]; 24 h): 34
number of DEGs, cytokines + ponesimod vs cytokines (Human primary astrocytes [8]; 24 h): 4065 DEGs
number of downregulated DEGs, cytokines + ponesimod vs cytokines (Human primary astrocytes [8]; 48 h): 822
number of upregulated DEGs, cytokines + ponesimod vs cytokines (Human primary astrocytes [8]; 48 h): 130
cellular distribution on UMAP, ponesimod alone (Human primary astrocytes [8]; 48 h, no cytokines): highly overlapping cellular distribution as compared to controls
number of DEGs, cytokines + ponesimod vs cytokines (Human primary astrocytes [8]; 48 h): 952 DEGs
expression of S1PR1, S1PR2 and S1PR3 (Human primary astrocytes [8]; cytokine-enhanced expression): suppressed
FOS expression (Human primary astrocytes [8]; cytokine-stimulated astrocytes): significantly inhibited FOS expression
metallothionein (MT) gene expression in Cluster 8 (Human primary astrocytes [8]; cytokine-stimulated astrocytes): significantly downregulated
proliferating astrocyte clusters (Clusters 6, 9, and 12) (Human primary astrocytes [8]; cytokine-stimulated astrocytes): blocked decreases in proliferating astrocyte clusters
cellular fractions of reactive astrocyte clusters (Human primary astrocytes [8]; cytokine-stimulated astrocytes, Clusters 3, 8, 10, 11, 15): selectively decreased the cellular fractions of Clusters 8, 10, and 15
S1P1 internalization (S1P1-EGFP imaging) [9]: rapid S1P1 internalization
MS fatigue, secondary endpoint (MS fatigue): achieved a novel secondary endpoint of reduced MS fatigue
cell surface expression of S1P5 (S1P5): remained unchanged
effect on S1P-induced cAMP inhibition (functional antagonism) (Human primary astrocytes [2]): effectively blocked S1P‐induced cAMP inhibition
cell surface expression of S1P1 after wash-out (S1P1 [6]): reduced cell surface expression of S1P1 for a sustained period of time
cell surface expression of S1P2 (S1P2): remained unchanged
remyelination after cuprizone diet cessation ([10]; prolonged treatment (3 weeks)): significantly enhanced remyelination in the cingulum
remyelination after cuprizone diet cessation ([10]; short-term treatment (1 week)): did not show any beneficial effects
GFAP+ astrocytes in the CC [11]: increased in the CC
GFAP+ astrocytes in the cingulum [11]: tended to decrease in the cingulum
Iba1+ microglia in the cingulum [11]: significantly decreased
demyelination in the cingulum (black gold II staining) [11]: protected mice from demyelination in the cingulum
number of Olig2+ oligodendrocytes in CC and cingulum [11]: increased
inhibition of S1P-induced Ca2+ mobilization (functional antagonism) (Human primary astrocytes [3]): blocked S1P‐induced Ca^2+ mobilization in a concentration‐dependent manner
cell surface expression of S1P3 (S1P3): remained unchanged
effect on inhibiting cAMP production as agonists (Human primary astrocytes [4]): Neither ponesimod nor fingolimod‐P showed any effect
cell surface expression of S1P4 (S1P4): remained unchanged
selectivity for S1P1 as compared to other S1PRs (S1P1 [12]): > 10 fold
